Source: ChEMBL document CHEMBL4017510, “Nitazoxanide Analogs Require Nitroreduction for Antimicrobial Activity in Mycobacterium smegmatis” (J Med Chem, 2017)
Values after ≈ are worked out from the molar mass of the structure shown. Active and inactive are the calls of the source.

Key:
[1] = tested on: Mycolicibacterium smegmatis; experiment: Drug metabolism in Mycobacterium smegmatis assessed as hydroxyl […] formation after 3 hrs by LC-MS/MS analysis; format: ADME
Method in brief: (§1)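 M. smegmatis wild type or transposon mutant 126E6 was grown in 7H9 to OD600 0.6 at 37 °C. 5 mL aliquots received 0.3 mg of compound or none and were incubated 3 h. Cultures were sonicated, cleared and filtered (0.45 μm), then mixed with acetonitrile/methanol/water. Analysis was aqueous normal-phase LC with ESI QTOF, reported as ion counts per mL, including the hydroxylamine intermediate (m/z 372.0012).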

[2] = Drug metabolism in Mycobacterium smegmatis 126E6 assessed as NfnB-mediated hydroxyl […] formation after 3 hrs by LC-MS/MS analysis; format: ADME; conditions: mycolicibacterium smegmatis; method in brief: as §1
[3] = tested on: Staphylococcus aureus; experiment: Antibacterial activity against Staphylococcus aureus by resazurin microdilution assay; format: functional
Method in brief: (§2)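 Clinical isolates were grown at 37 °C in Mueller−Hinton broth. Two-fold dilutions were made in 96-well plates and inoculated with about 1 × 10^3 UFC per well. Growth controls (no antibiotic) and medium controls (no bacteria) were included. Resazurin was added to 0.003% final. MIC was the lowest concentration that prevented the blue-to-pink color change.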

[4] = tested on: Streptococcus agalactiae; experiment: Antibacterial activity against Streptococcus agalactiae NEM316 by resazurin microdilution assay; format: functional
Method in brief: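 S. agalactiae NEM316 in Todd−Hewitt broth at 37 °C. Compounds were tested as 2-fold dilutions in 96 wells with an inoculum of about 1 × 10^3 UFC per well. Controls without antibiotic or without bacteria were included. Resazurin 0.003% final. MIC was the lowest concentration preventing the color change from blue to pink.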

[5] = tested on: Mycolicibacterium smegmatis; experiment: Antibacterial activity against Mycobacterium smegmatis harboring 126E6 mutant at 51.6 uM measured after 24 hrs by resazurin microdilution assay; format: functional
Method in brief: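 Hypersensitivity screen of the M. smegmatis Tn611 transposon mutant collection. Wells receive 2 μL from each mutant in Middlebrook 7H9 with ADC, 0.05% Tween 80, kanamycin and PANTA, with compound at 20 μg/mL final. Drug-free plates serve as growth controls. Plates are incubated 48 h at 37 °C, with resazurin (0.003% final) added at 24 h. Clones failing to grow are scored.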

[6] = tested on: Klebsiella aerogenes; experiment: Antibacterial activity against Enterobacter aerogenes by resazurin microdilution assay; format: functional; method in brief: as §2
[7] = tested on: Mycobacterium marinum; experiment: Antibacterial activity against Mycobacterium marinum after 4 days by resazurin microdilution assay; format: functional; conditions: 96 h
Method in brief: (§3)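 Mycobacteria were cultured in Middlebrook 7H9 with ADC and glycerol, at 32 °C for M. marinum (4 days) or with overnight incubation for M. aurum. Resazurin microdilution used 2-fold dilutions and about 1 × 10^3 UFC per well, with growth and medium controls. Resazurin 0.003% final. MIC defined as the lowest concentration preventing the blue-to-pink change.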

[8] = tested on: Pseudomonas aeruginosa; experiment: Antibacterial activity against Pseudomonas aeruginosa by resazurin microdilution assay; format: functional; method in brief: as §2
[9] = tested on: Mycolicibacterium aurum; experiment: Growth inhibition of Mycobacterium aurum at 0.4 uM after overnight incubation by resazurin microdilution assay relative to control; format: functional; conditions: read-out: GI
Method in brief: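 Single-concentration screen at 0.15 μg/mL (average 0.4 μM). M. aurum (20-fold dilution of an OD600 0.2–0.3 culture) was grown in 7H9 with 0.1% casitone, 0.5% glycerol, OADC and 0.002% resazurin for 18 h at 37 °C. Read-out was ΔOD (OD570 − OD604). Percent viability was normalized to DMSO (100%) and kanamycin (0%) controls.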

[10] = tested on: Mycolicibacterium smegmatis; experiment: Antibacterial activity against Mycobacterium smegmatis MC2 155 by resazurin microdilution assay; format: functional; conditions: str. MC2 155
Method in brief: (§4)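 Two-fold drug dilutions in 96-well plates with species-appropriate medium. Each well receives an inoculum of about 1 × 10^3 UFC. Each plate has a no-drug growth control and a no-bacteria medium control. Resazurin is added to 0.003% final. Incubation time and temperature vary by species. MIC is the lowest concentration preventing the blue-to-pink (resorufin) colour change.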

[11] = tested on: Mycobacterium avium; experiment: Antibacterial activity against Mycobacterium avium after 7 days by resazurin microdilution assay; format: functional; conditions: 168 h; method in brief: as §4
[12] = tested on: Escherichia coli; experiment: Antibacterial activity against Escherichia coli after 6 hrs by resazurin microdilution assay; format: functional
Method in brief: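 Clinical isolate of E. coli in Mueller−Hinton broth at 37 °C, 6 h incubation. Two-fold dilution series in 96-well plates with about 1 × 10^3 UFC per well. Growth and medium-only controls were run. Resazurin at 0.003% final. MIC taken as the lowest concentration blocking reduction of resazurin (blue) to resorufin (pink).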

[13] = tested on: Mycolicibacterium aurum; experiment: Antibacterial activity against Mycobacterium aurum after overnight incubation by resazurin microdilution assay; format: functional; method in brief: as §3
[14] = tested on: Klebsiella pneumoniae; experiment: Antibacterial activity against Klebsiella pneumoniae by resazurin microdilution assay; format: functional; method in brief: as §2
[15] = tested on: Mycobacterium tuberculosis; experiment: Antibacterial activity against Mycobacterium tuberculosis H37Rv after 7 days by resazurin microdilution assay; format: functional; conditions: 168 h; method in brief: as §4
[16] = tested on: Vero; experiment: Cytotoxicity against African green monkey Vero cells; format: cell-based; conditions: Chlorocebus sabaeus
[17] = tested on: Mycolicibacterium smegmatis; experiment: Antibacterial activity against Mycobacterium smegmatis harboring 126E6 mutant measured after 24 hrs by resazurin microdilution assay; format: functional; method in brief: as §4

| SMILES | Drug metabolism [1] | Drug metabolism [2] | MIC [3] [µM] | MIC [4] [µM] | Activity [5] | MIC [6] [µM] | MIC [7] [µM] | MIC [8] [µM] | inhibition of growth at 0.4 µM [9] [%] | MIC [10] [µM] | MIC [11] [µM] | MIC [12] [µM] | MIC [13] [µM] | MIC [14] [µM] | MIC [15] [µM] | IC50 [16] [µM] | MIC [17] [µM] |
| --- | --- | --- | --- | --- | --- | --- | --- | --- | --- | --- | --- | --- | --- | --- | --- | --- | --- |
| CCCOc1ccc(C(=O)Nc2ncc([N+](=O)[O-])s2)cc1Br | Metabolite_Notdetected | Metabolite_Detected | 2.33 (≈ 0.9 µg/mL) | > 129 | Active | > 129 | 4.03 (≈ 1.56 µg/mL) | > 129 | > 40 | > 129 | 77.7 (≈ 30 µg/mL) | > 129 | 1 (≈ 0.386 µg/mL) | > 129 | 77.6 (≈ 30 µg/mL) | > 100 | 10.1 (≈ 3.9 µg/mL) |
| O=C(Nc1ncc([N+](=O)[O-])s1)c1ccccc1OC(F)(F)F | – | – | 48.8 (≈ 16.3 µg/mL) | > 93.6 | – | > 93.6 | 9 (≈ 3 µg/mL) | 93.6 (≈ 31.2 µg/mL) | > 40 | 75 (≈ 25 µg/mL) | 11.7 (≈ 3.9 µg/mL) | > 93.6 | 4.65 (≈ 1.55 µg/mL) | > 93.6 | 75 (≈ 25 µg/mL) | – | 19.6 (≈ 6.53 µg/mL) |
| O=C(Nc1ncc([N+](=O)[O-])s1)c1ccc(Cl)cc1Cl | – | – | 6.2 (≈ 1.97 µg/mL) | > 93 | – | > 93 | 18.8 (≈ 5.98 µg/mL) | 93 (≈ 29.6 µg/mL) | > 40 | 78.5 (≈ 25 µg/mL) | 46.6 (≈ 14.8 µg/mL) | > 93 | 2.45 (≈ 0.779 µg/mL) | > 93 | 78.5 (≈ 25 µg/mL) | > 100 | 18.6 (≈ 5.92 µg/mL) |
